The subject of series [1] is GABA-A receptor; anion channel. Kind of series: In vitro inhibition of [35S]TBPS binding to Gamma-aminobutyric acid A (GABA-A) receptor of rat cerebral cortex (No displacement). Format: tissue-based.
Series [2] can be described thus: Partition coefficient (logP). Format: physicochemical. The following applies: octanol/water.
The target of series [3] is GABA-A receptor; anion channel. Kind of series: Inhibition of [35S]TBPS binding to GABA-A receptor in rat cerebral cortex. It is filed as tissue-based. A digest of the protocol:
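Unwashed cortical membranes from male Sprague-Dawley rats (180-200 g), homogenized in 50 mM Tris-citrate pH 7.4 with […], centrifuged at 20000g and resuspended in buffer. Final 1 nM [35S]TBPS with 0.20-0.25 mg protein and NaCl, 90 min at 25 °C, then GF/B filtration and scintillation counting. Nonspecific binding defined with 100 µM picrotoxin.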

Series [4] has as its target T1, GABA A receptor alpha-1/beta-1/gamma-2 (Homo sapiens, UniProt P14867+P18505+P18507).
T1 sequence (P14867 whole entry): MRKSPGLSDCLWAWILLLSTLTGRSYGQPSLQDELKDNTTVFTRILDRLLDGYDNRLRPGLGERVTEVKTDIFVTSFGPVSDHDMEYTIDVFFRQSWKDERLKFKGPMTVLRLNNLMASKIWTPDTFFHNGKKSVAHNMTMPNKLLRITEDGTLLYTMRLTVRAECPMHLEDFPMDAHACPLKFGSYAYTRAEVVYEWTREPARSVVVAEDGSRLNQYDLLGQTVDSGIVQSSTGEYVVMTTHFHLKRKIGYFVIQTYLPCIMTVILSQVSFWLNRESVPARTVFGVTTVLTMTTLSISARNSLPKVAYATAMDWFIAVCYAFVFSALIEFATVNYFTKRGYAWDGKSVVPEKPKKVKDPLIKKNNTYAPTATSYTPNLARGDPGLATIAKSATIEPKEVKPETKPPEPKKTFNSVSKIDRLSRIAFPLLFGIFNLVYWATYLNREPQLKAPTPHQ
T1 sequence (P18507 whole entry): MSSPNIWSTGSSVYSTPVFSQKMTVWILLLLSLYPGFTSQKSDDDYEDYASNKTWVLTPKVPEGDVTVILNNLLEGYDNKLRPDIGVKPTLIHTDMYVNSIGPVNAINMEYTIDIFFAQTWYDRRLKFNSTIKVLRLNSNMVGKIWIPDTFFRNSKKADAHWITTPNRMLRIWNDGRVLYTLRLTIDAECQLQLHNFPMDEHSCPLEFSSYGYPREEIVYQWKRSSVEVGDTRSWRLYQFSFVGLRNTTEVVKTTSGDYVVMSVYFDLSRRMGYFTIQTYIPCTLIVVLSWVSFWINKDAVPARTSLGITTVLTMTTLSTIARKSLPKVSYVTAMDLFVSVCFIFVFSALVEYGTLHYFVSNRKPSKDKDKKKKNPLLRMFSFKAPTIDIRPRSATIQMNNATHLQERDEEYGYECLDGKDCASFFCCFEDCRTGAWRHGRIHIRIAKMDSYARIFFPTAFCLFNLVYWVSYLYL
T1 sequence (P18505 whole entry): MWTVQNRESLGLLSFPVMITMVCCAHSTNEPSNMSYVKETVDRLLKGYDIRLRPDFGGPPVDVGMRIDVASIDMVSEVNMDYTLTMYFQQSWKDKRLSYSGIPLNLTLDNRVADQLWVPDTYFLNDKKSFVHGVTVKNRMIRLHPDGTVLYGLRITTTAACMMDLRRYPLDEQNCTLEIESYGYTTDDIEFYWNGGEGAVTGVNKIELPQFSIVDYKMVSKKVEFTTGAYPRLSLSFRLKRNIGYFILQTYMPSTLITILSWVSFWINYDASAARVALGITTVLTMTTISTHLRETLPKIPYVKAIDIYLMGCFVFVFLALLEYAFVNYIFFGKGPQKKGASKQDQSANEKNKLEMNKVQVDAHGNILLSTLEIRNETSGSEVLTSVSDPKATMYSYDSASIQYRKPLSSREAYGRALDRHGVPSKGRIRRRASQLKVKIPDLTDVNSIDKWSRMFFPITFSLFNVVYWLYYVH
Description: Modulation of GABA-induced chloride currents in Xenopus laevis oocytes expressing human alpha-1-beta-1-gamma-2 GABA-A receptor subunits. Format: functional, cell-based, Oocyte. The method in brief:
(§1)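 Human α1, β1 and γ2 subunit cDNAs in pCDM8 (1.5 ng/30 nL) injected into nuclei of defolliculated stage V-VI Xenopus oocytes, which were cultured at 19 °C in supplemented MBS. Recording by two-electrode voltage clamp at -70 mV about 24 h after injection, with MBS perfusion at room temperature. Compounds came from 10 mM DMSO stocks diluted in MBS. Responses were normalized to a GABA control response, either EC20 or 10 mM GABA.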

The target in series [5] is T2, GABA A receptor alpha-1/beta-1/gamma-2 (Homo sapiens) (UniProt P14867+P18507+P18505). Kind of series: Direct activation of chloride currents (percentage of 10 mM GABA response) in Xenopus laevis oocytes expressing human alpha-1-beta-1-gamma-2 GABA-A receptor subunits. Format: functional, cell-based. Conditions: Oocyte; call rule not given here. The method in brief:
as §1

Series [6] concerns the target T1, GABA A receptor alpha-1/beta-1/gamma-2. Kind of series: Direct activation of chloride current in Xenopus laevis oocytes expressing human alpha-1-beta-1-gamma-2 GABA-A receptor subunits. Format: functional, cell-based, Oocyte. The method in brief:
as §1

For series [7], the target named is T2, GABA A receptor alpha-1/beta-1/gamma-2 (Homo sapiens). Description: Modulation of GABA-induced chloride currents (percentage of GABA EC20 response) against human alpha-1-beta-1-gamma-2 GABA-A receptor subunits expressed in Xenopus laevis oocytes. Conditions: Oocyte. It is filed as functional, cell-based. A digest of the protocol:
as §1

For the compound `CC(C)c1cccc(C(C)C)c1OC(=O)CN1CCOCC1`, in series [1], the IC50 result is “Not Active”.

In series [2], `COS(=O)(=O)c1cc(C(C)C)c(O)c(C(C)C)c1` registered a logP of 3.7. Also, the IC50 in series [3] came out at 9.4 µM.

On to `CC(C)c1cc(I)cc(C(C)C)c1O`, for which, in series [2], the logP turned out to be 5.75. For the same compound, the IC50 in series [3] is 1.2 µM. The figures for the 50% effective concentration (EC50) in series [4] and in series [6] were 12 µM and 51 µM, respectively. The Max activation in series [5] came out at 36%. Besides, the Max potentiation in series [7] was 311%.

On to `CCCN(CCC)CC(=O)Oc1c(C(C)C)cccc1C(C)C`, for which the IC50 result in series [1] is given as “Not Active”.

In turn, `COC(CNCC(=O)Oc1c(C(C)C)cccc1C(C)C)OC` gave an IC50 in series [3] of 15.6 µM.

Turning to `CC(C)c1cc(N(C)C)cc(C(C)C)c1O`, the logP in series [2] came to 4.52. In addition, the IC50 in series [3] was found to be 5.7 µM.

Turning to `CC(C)c1cc(NC(=O)C(F)(F)F)cc(C(C)C)c1O`, the logP in series [2] was 4.46. Also, the concentration for half-maximal inhibition (IC50) in series [3] was found to be 14 µM.

In series [2], `CC(C)c1cc(CN(C)C)cc(C(C)C)c1O` showed a log partition coefficient (logP) of 2.5. This compound also showed an IC50 in series [3] of 739 µM.

With `CC(C)c1cc([N+](C)(C)C)cc(C(C)C)c1O.[I-]`, the IC50 entry in series [1] is recorded as “Not Active”.

In series [3], `CCN(CC)CC(=O)Oc1c(C(C)C)cccc1C(C)C` returned an IC50 of 21.8 µM.

`CC(C)c1cc([N+](=O)[O-])cc(C(C)C)c1O`: the logP in series [2] came out at 4.71. In series [3], this compound returned an IC50 of 1.95 µM.

The compound `CC(C)c1cc(Br)cc(C(C)C)c1O` returned a logP in series [2] of 5.49. Further, the IC50 in series [3] is 1.07 µM. In addition, the EC50 was found to be 12 µM in series [4] and 38 µM in series [6]. In series [5], this compound showed a Max activation of 34%. Further, in series [7], the Max potentiation came to 223%.

The compound `CC(C)c1cc(C=O)cc(C(C)C)c1O` registered a logP in series [2] of 4.3. For the same compound, the half-maximal inhibitory concentration (IC50) in series [3] was found to be 5.8 µM.

Compound `CC(C)c1cc(NS(C)(=O)=O)cc(C(C)C)c1O` returned a logP in series [2] of 3.14. This compound also displayed a half-maximal inhibitory concentration (IC50) in series [3] of 131 µM.

In the case of `CC(C)c1cc(C(=O)c2ccccc2)cc(C(C)C)c1O`, the logP in series [2] came to 5.91. Further, the IC50 in series [3] was found to be 0.85 µM. The EC50 in series [4] came out at 9 µM; in series [6] it was 47 µM. Further, the Max activation in series [5] was found to be 41%. Moreover, in series [7], the Max potentiation was determined as 220%.

Compound `COc1c(C(C)C)cccc1C(C)C` showed a half-maximal inhibitory concentration (IC50) in series [3] of 37 µM.

For the compound `CC(C)c1cccc(C(=O)O)c1O`, in series [1], the IC50 result was “Not Active”.

For `CC(C)c1cccc(C(C)C)c1OC(=O)CN1CCCC1`, the IC50 in series [3] came to 6.52 µM.

Compound `COC(=O)c1cccc(C(C)C)c1O` returned an IC50 in series [3] of 39.5 µM.

The compound `CC(C)c1cc(Cl)cc(C(C)C)c1O` registered a logP in series [2] of 5.34. The compound also registered an IC50 in series [3] of 1.44 µM. For the same compound, the EC50 was 10 µM in series [4] and 38 µM in series [6]. Also, in series [5], the Max activation was found to be 37%. The Max potentiation in series [7] was determined as 205%.

In series [2], `CC(C)c1cc(N)cc(C(C)C)c1O` had a logP of 3.1. In series [3], this compound displayed a concentration for half-maximal inhibition (IC50) of 23.6 µM.

With `CC(=O)Nc1cc(C(C)C)c(O)c(C(C)C)c1`, in series [1], the 50% inhibitory concentration (IC50) entry was “Not Active”.

Take `CC(C)c1cccc(C(C)C)c1O` [PROPOFOL]: the logP in series [2] came to 4.33. Besides, the EC50 was 8 µM in series [4] and 44 µM in series [6]. The compound also returned a Max activation in series [5] of 38%. In addition, the Max potentiation in series [7] was 296%.

As for `CC(=O)Oc1c(C(C)C)cccc1C(C)C`, the IC50 in series [3] came to 8.5 µM.

On to `CC(C)c1cccc(C(C)C)c1OC(=O)c1ccccc1`, for which the IC50 in series [3] stood at 15.2 µM.

The values are drawn from ChEMBL document CHEMBL1131230 (J Med Chem, 1998).
